# From PMC10187672 (RNA, 2023)
# Several values for one entry are separate records, joined by “and”; a condition that tells them apart may be missing. Equal values may be shown once.
# Tests used:
# eIF4A3 [1] = biological target: T1, eIF4A3 (Homo sapiens, UniProt P38919); test: Fluorescence polarization; format: binding; conditions: 10 µM compound, 1 mM AMPPNP
# [2] = system: 4A1^F163L/4A2^− eHAP1 cells; test: RT-qPCR of FF-4.04 and FF-4.06 reporter mRNA; format: cell-based; conditions: 5 h exposure, normalized to GAPDH, relative to DMSO
# In short: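 Cells were nucleofected with the PTC-containing or control FLuc-β-globin reporter and selected as a pool in G418 (1.6 mg/mL). They were seeded at 250,000/well and exposed to compound for 5 h. After TRIzol extraction and oligo(dT) cDNA synthesis, EvaGreen qPCR used β-globin (HBB) primers. Values were normalized to GAPDH and expressed relative to DMSO.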
# [3] = system: Krebs-2 translation extracts; test: In vitro translation of FF/HCV/Ren bicistronic reporter mRNAs; format: biochemical; conditions: Krebs-2 extracts, 1 h at 30°C
# In short: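 Reporter mRNAs were used at 10 ng/µL final. FLuc and RLuc activities were read by luminometry, and RLU were normalized to DMSO vehicle controls.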
# [4] = system: SC35 mRNA in 4A1^F163L/4A2^− eHAP1 cells; test: RT-qPCR of endogenous SC35 and HPRT mRNA; format: cell-based; conditions: 5 h exposure, normalized to β-actin
# In short: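 Cells were seeded at 250,000/well and given a concentration series of compound for 5 h. Total RNA was TRIzol-extracted, and 500 ng was reverse-transcribed with oligo(dT) primer. EvaGreen qPCR measured SC35 and HPRT, normalized to β-actin and expressed as fold change versus DMSO.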
# [5] = system: TCR-β minigene mRNA (NMD) in HeLa cells; test: NMD assay, RT-qPCR of TCR-β minigene mRNA in PTC− and PTC+ HeLa cells; format: cell-based; conditions: for TCR-β mRNA levels in PTC+ cells / TCR-β mRNA levels in PTC− cells: normalized to β-actin; for TCR-β mRNA levels in PTC− cells: PTC− HeLa cells
# In short: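 HeLa cells carrying a TCR-β minigene with or without a PTC were seeded at 100,000/well and exposed to compound across a concentration series for 1 h or 5 h. Total RNA was TRIzol-extracted, and 500 ng was reverse-transcribed with oligo(dT) primer. EvaGreen qPCR followed, with TCR-β normalized to β-actin. n = 3 ± SD.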
# eIF4A1 [6] = biological target: T2, eIF4A1 (Homo sapiens, UniProt P60842); test: FP dissociation of preformed protein•ATP•RNA•compound complexes; format: binding; conditions: 10 µM compound, 1 mM ATP, 1000-fold molar excess unlabeled poly r(AG)8 RNA
# T2 sequence (P60842 whole entry, species assumed): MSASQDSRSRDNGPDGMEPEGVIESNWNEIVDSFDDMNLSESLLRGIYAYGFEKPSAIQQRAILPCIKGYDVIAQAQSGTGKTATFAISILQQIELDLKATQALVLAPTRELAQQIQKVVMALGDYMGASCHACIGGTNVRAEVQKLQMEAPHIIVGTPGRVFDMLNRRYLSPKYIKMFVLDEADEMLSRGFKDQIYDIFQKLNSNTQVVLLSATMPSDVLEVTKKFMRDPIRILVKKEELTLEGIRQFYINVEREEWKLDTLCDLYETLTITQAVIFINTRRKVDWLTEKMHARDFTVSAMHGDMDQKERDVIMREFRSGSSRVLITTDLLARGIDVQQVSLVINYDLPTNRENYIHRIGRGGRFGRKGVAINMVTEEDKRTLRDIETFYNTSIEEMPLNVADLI
# In short: (§1)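 Recombinant His6-tagged human protein was expressed in E. coli BL21(DE3) and Ni-NTA purified. Complexes were preformed for 30 min at RT in the dark in FP buffer (HEPES-NaOH pH 8, 0.1% DMSO) with 1.5 µM protein, 10 nM FAM-poly r(AG)8 and 1 mM ATP. DMSO reactions used 25 µM protein. After adding 10 µM unlabeled RNA, FP was read every 10 sec. Half-life came from a one-phase exponential decay fit (Y0 = 1, plateau = 0).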
# eIF4A3 [7] = biological target: T1, eIF4A3; test: as above; format: binding; conditions: 10 µM compound, 1 mM ATP, 1000-fold molar excess unlabeled poly r(AG)8 RNA
# In short: as §1
# eIF4A1 [8] = biological target: T2, eIF4A1; test: Fluorescence polarization; format: binding; conditions: 10 µM compound, 1 mM AMPPNP
# [9] = system: HeLa cells harboring a (TCR)-β minigene; test: [35S]-Methionine labeling of de novo protein synthesis; format: cell-based; conditions: 1 h exposure, labeling last 15 min
# In short: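 PTC+ minigene HeLa cells were seeded at 50,000/well and treated with compound for 1 h the next day, with [35S]-Met/Cys added for the final 15 min. Cells were washed and lysed in RIPA buffer, and lysates were spotted on paper and TCA-precipitated. Radioactivity was measured by scintillation counting and normalized to total protein. n = 3 ± SD.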
# [10] = system: 4A1^F163L/4A2^− eHAP1 cells; test: Luciferase NMD reporter assay; format: cell-based; conditions: 6 h exposure
# In short: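 Cells were transfected at 75% confluency with an FLuc-β-globin plasmid (PTC-containing or control, with or without an upstream HCV IRES) plus an HCV-IRES RLuc plasmid. The next day they were reseeded and left to recover for 24 h, then given compound for 6 h. Cells were lysed and both luciferases read by luminometry. n = 3 ± SD.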
# T1 sequence (P38919 whole entry, species assumed): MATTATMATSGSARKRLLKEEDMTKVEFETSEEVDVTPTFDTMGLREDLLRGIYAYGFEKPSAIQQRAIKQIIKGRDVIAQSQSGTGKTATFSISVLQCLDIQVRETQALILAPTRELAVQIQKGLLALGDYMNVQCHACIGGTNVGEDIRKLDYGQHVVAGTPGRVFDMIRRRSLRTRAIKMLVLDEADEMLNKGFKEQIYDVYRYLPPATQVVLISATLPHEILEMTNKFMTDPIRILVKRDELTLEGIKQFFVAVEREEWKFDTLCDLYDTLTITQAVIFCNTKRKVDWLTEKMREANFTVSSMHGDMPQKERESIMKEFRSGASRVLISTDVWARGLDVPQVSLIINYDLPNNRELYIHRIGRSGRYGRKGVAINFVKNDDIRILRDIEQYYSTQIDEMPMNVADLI
Compound,Clamping of eIF4A3 to poly r(AG)8 RNA (ΔmP relative to DMSO) (eIF4A3 [1]),FF-4.06 (NMD reporter) mRNA levels [2],"Translational response of all three reporters (AG, UC, NMD 5′ leaders) [3]",HPRT mRNA levels [4],SC35 mRNA levels relative to DMSO controls [4],"TCR-β mRNA levels in PTC+ cells ([5]; PTC+ HeLa cells, 5 h exposure)",TCR-β mRNA levels in PTC− cells ([5]; 5 h exposure),Fitted half-life T(1/2) of eIF4A1•ATP•RNA•compound complex (eIF4A1 [6]),Fitted half-life T(1/2) of eIF4A3•ATP•RNA•compound complex (eIF4A3 [7]),Clamping of eIF4A1 to poly r(AG)8 RNA (ΔmP relative to DMSO) (eIF4A1 [8]),35S-Met incorporation into proteins (translation) [9],"Increase of PTC+ mRNA levels ([5]; PTC+ HeLa cells, 1 h exposure, highest concentration tested (200 nM))","Increase of PTC+ mRNA levels ([5]; PTC+ HeLa cells, 5 h exposure)","Luc expression from FF-4.04 or FF-4.06 reporters ([10]; 300 nM, both reporters)",RLuc expression from internal HCV/Ren control [10],Expression of HCV/FF-4.04 and HCV/FF-4.06 reporters ([10]; titration range tested),Translational response of reporter mRNA with polypurine ([AG]10) 5′ leader [3],"Effect on TCR-β minigene mRNA levels ([5]; PTC+ HeLa cells, 1 µM compound for 1 h)"
COc1ccc([C@@]23Oc4cc(OC)cc(OC)c4[C@]2(O)[C@H](O)[C@H](C(=O)N(C)C)[C@H]3c2ccccc2)cc1 [RocA],able to induce clamping,,,,,,,,,,,,,,,,,
"C[C@@H]1C[C@@H]([C@H](O)CC2CC(=O)NC(=O)C2)C(=O)[C@@H](C)C1 [CHX, cycloheximide]",,increased,equally responsive,not increased,significant increase,significantly increased,no impact,,,,,,,,,,,
COC(=O)[C@H]1[C@@H](O)[C@@]2(O)c3c(OC)cc(O[C@@H]4O[C@@H]([C@H](O)CO)CO[C@H]4OC)cc3O[C@@]2(c2ccc(OC)cc2)[C@@H]1c1ccccc1 [silvestrol],able to induce clamping,,,,,,,,,,,,,,,,,
"CC(/C=C/C(C)=C/[C@@H]1Cc2nc(cs2)[C@@H](C)C[C@@H](N)CC(=O)O[C@@H](C)C/C(C)=C/C=C\C(=O)O1)=C\CN(C)C [PatA, pateamine A]",clamping was observed,,equally inhibited all reporters,not increased,significant increase,Stabilization of TCR-β mRNA,but not PTC− cells,1.83 h and 1.83 ± 0.0233 h,3.05 h and 3.05 ± 0.02 h,clamping was observed,translation was blocked,approximately threefold,10 fold,,,,,
CONC(=O)[C@H]1[C@@H](O)[C@@]2(O)c3c(OC)cc(OC)cc3O[C@@]2(c2ccc(OC)cc2)[C@@H]1c1ccccc1 [CR-1-31B],able to induce clamping,increased only in the presence of CHX,,not increased,did not significantly change,substantial stabilization,,0.833 ± 0.005 h,0.4 ± 0.0067 h,,translation was blocked,,,approximately twofold,No change,neither reporter showed a change in expression,conferred CR-1-31B responsiveness,no significant effect
